According to PMC4292800 (Bioorganic & medicinal chemistry, 2014):
Each block holds one compound with its values, some of them ahead of it.

What was measured:
[1] = system: primary CD34+ normal human blood stem cells; assay: MTT cytotoxicity selectivity, normal blood stem cells versus AML cells; assay type: cell-based; conditions: CD34+ normal human blood stem cells vs MA9.3RAS
In short: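 Both cell types get the same MTT assay. AML cells are cultured in IMDM with 20% bovine calf serum; UCB cells in the same medium plus SCF, IL-3, IL-6, Flt-3L and TPO. Cells are seeded at 4 × 10^4/well, held overnight at 37°C, then exposed 48 h to freshly dissolved test compound. Medium is replaced with MTT for 4 h, then DMSO, OD 575 nm. IC50 comes from a four-parameter sigmoid fit (triplicates, repeated twice), and the ratio is normal IC50 over AML IC50.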

[2] = Oxidation of 14 to 14-ox/14-red by HPLC; assay type: physicochemical
In short: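 Oxidation of the test compound to its bicyclic oxidised/reduced products was followed by reverse-phase C-18 HPLC. Under normal atmosphere the reaction was fitted as pseudo-zero-order to give t1/2. Activation used one molar equivalent of hydrogen peroxide, and rate enhancement was estimated from a lower-limit t1/2 against the atmosphere-only reaction.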

[3] = Oxidation kinetics of 1 into 2 by HPLC; assay type: physicochemical
In short: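 In PBS, alone or with 10 mM H2O2 (a tenfold excess), the test compound's conversion to its oxidised product was followed by reverse-phase HPLC on a C-18 column (Synergi Hydro-RP, 4 μm, 80 Å, 150 × 4.6 mm), and a conversion rate was derived. N-acetylcysteine was then added in limiting amount to mimic cellular thiol addition; the adduct was confirmed by FTMS.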

SMILES: O=C(CSc1ccccc1)Nc1cc(O)ccc1O [Compound 11, N-(2,5-dihydroxyphenyl)-2-(phenylthio)acetamide]
selectivity factor (ratio of IC50 of normal cells over IC50 of AML cells) [1]: limited selectivity

conversion of 14 to its oxidation product ([2]; under argon atmosphere, two hours): 4±3%
SMILES: O=C(CNC1CCCCC1)Nc1cc(O)ccc1O [Compound 14, 2-(cyclohexylamino)-N-(2,5-dihydroxyphenyl)acetamide]
time for conversion of all 14 ([2]; hydrogen peroxide (Figure 3C legend)): less than 0.1 hrs
activation by hydrogen peroxide ([2]; rate enhancement with hydrogen peroxide vs atmosphere): more than 150 fold

conversion of 1 to 2 ([3]; PBS, no exogenous oxidant, in one hour): approximately 50%
SMILES: CN(CC(=O)Nc1cc(O)ccc1O)c1ccccc1 [Compound 1, N-(2,5-dihydroxyphenyl)-2-(methyl(phenyl)amino) acetamide]
rate of conversion of 1 to 2 ([3]; PBS, absence of exogenous oxidant): 0.011 ± 0.002 min^−
rate of conversion of 1 to 2 ([3]; presence of 10 mM H2O2, a tenfold excess): 0.6 ± 0.1 min^−
rate of conversion of 1 into 2 ([3]; with hydrogen peroxide (Figure 2D legend)): 0.6 min⁻¹

SMILES: O=C(COc1ccccc1)Nc1cc(O)ccc1O [Compound 10, N-(2,5-dihydroxyphenyl)-2-phenoxyacetamide]
selectivity factor (ratio of IC50 of normal cells over IC50 of AML cells) [1]: limited selectivity
